Reference: ChEMBL document CHEMBL1146579, “Antifungal agents from the roots of Cudrania cochinchinensis against Candida, Cryptococcus, and Aspergillus species” (2003)
Converted amounts (≈) assume the structure as drawn.

What was measured:
Aspergillus nidulans = test: Antifungal activity against Aspergillus nidulans IFM 5396 after 48 to 96 hrs by broth microdilution method; type: functional
In short: (§1)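 Broth microdilution followed NCCLS with slight modification, giving MIC. Compounds were dissolved in DMSO as a 12.8 mg/mL stock and diluted in RPMI-1640, with final solvent below 1%. Yeasts were kept on modified Sabouraud dextrose agar or potato dextrose agar slants, and filamentous fungi on potato dextrose agar.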

Candida albicans [1] = test: Antifungal activity against Candida albicans ATCC 90028 after 48 to 96 hrs by broth microdilution method; type: functional; in short: as §1
Aspergillus fumigatus [2] = test: Antifungal activity against Aspergillus fumigatus IFM 41374 after 48 to 96 hrs by broth microdilution method; type: functional; in short: as §1
Pichia kudriavzevii = test: Antifungal activity against Candida krusei ATCC 6258 after 48 to 96 hrs by broth microdilution method; type: functional; in short: as §1
Cryptococcus neoformans = test: Antifungal activity against Cryptococcus neoformans ATCC 90112 after 48 to 96 hrs by broth microdilution method; type: functional
In short: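 Broth microdilution followed NCCLS with slight modification, giving MIC. Yeasts were kept on modified Sabouraud dextrose agar or potato dextrose agar slants, and filamentous fungi on potato dextrose agar.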

Candida parapsilosis = test: Antifungal activity against Candida parapsilosis ATCC 22019 after 48 to 96 hrs by broth microdilution method; type: functional; conditions: Lodderomyces parapsilosis; in short: as §1
Nakaseomyces glabratus = test: Antifungal activity against Candida glabrata ATCC 90030 after 48 to 96 hrs by broth microdilution method; type: functional; in short: as §1
Aspergillus fumigatus [3] = test: Antifungal activity against Aspergillus fumigatus IFM 41236 after 48 to 96 hrs by broth microdilution method; type: functional; in short: as §1
Candida albicans [4] = test: Antifungal activity against Candida albicans ATCC 90028 after 48 hrs by disk diffusion assay; type: functional
In short: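 Pure compounds were dissolved in MeOH at 10 mg/mL, about 0.4 mg absorbed per 8 mm paper disk, then air-dried. Plates of Yeast Morphology Agar were incubated 48 h at 30 °C, and the diameter of the inhibition zone was measured.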

Candida albicans [5] = test: Antifungal activity against Candida albicans ATCC 90028 at 100 ug/mL after 48 hrs by disk diffusion assay; type: functional; conditions: ATCC 90028, 48 h, read-out: IZ
In short: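 The 8 mm paper disk was dipped in the solution and air-dried. C. albicans ATCC 90028, preincubated in YPD broth, was the inoculum on Yeast Morphology Agar, incubated 48 h at 30 °C. Read-out was the diameter of the inhibition zone.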

Candida albicans [6] = test: microbe, parasite or virus in culture; conditions: ATCC 90028, 48 h, read-out: IZ

| MIC (Aspergillus nidulans) [µg/mL] | MIC (Candida albicans [1]) [µg/mL] | MIC (Aspergillus fumigatus [2]) [µg/mL] | MIC (Pichia kudriavzevii) [µg/mL] | MIC (Cryptococcus neoformans) [µg/mL] | MIC (Candida parapsilosis) [µg/mL] | MIC (Nakaseomyces glabratus) [µg/mL] | MIC (Aspergillus fumigatus [3]) [µg/mL] | SMILES | inhibition zone (IZ) (Candida albicans [4]) [mm] | zone of inhibition at 100 µg/mL (Candida albicans [5]) [mm] | zone of inhibition at 10 µg/mL (Candida albicans [6]) [mm] |
| --- | --- | --- | --- | --- | --- | --- | --- | --- | --- | --- | --- |
| > 128 | > 128 | > 128 | > 128 | 32 (≈ 103 µM) | > 128 | > 128 | > 128 | CC1(C)C=Cc2c(cc3oc4c(O)cccc4c(=O)c3c2O)O1 | – | – | – |
| > 128 | > 128 | > 128 | > 128 | 128 (≈ 410 µM) | > 128 | > 128 | > 128 | CC(C)=CCc1c(O)cc2oc3ccc(O)cc3c(=O)c2c1O | 9 | – | – |
| > 128 | > 128 | > 128 | > 128 | > 128 | > 128 | > 128 | > 128 | COc1cc(-c2coc3cc(O)cc(O)c3c2=O)ccc1O [3'-O-METHYLOROBOL] | – | – | – |
| 64 (≈ 180 µM) | 64 (≈ 180 µM) | 64 (≈ 180 µM) | 64 (≈ 180 µM) | 32 (≈ 89.8 µM) | 128 (≈ 359 µM) | 128 (≈ 359 µM) | 64 (≈ 180 µM) | CC(C)=CCc1c(O)cc2c(c1O)C(=O)CC(c1ccc(O)cc1O)O2 (stereo not drawn) [CUDRAFLAVANONE B] | 9 | – | – |
| 16 (≈ 48.7 µM) | > 128 | 32 (≈ 97.5 µM) | > 128 | > 128 | > 128 | > 128 | 16 (≈ 48.7 µM) | COc1cc(O)c(C(=O)c2cccc(O)c2CC=C(C)C)c(O)c1 [CUDRANONE] | 9 | – | – |
| 8 (≈ 21.8 µM) | 16 (≈ 43.7 µM) | 8 (≈ 21.8 µM) | 16 (≈ 43.7 µM) | 4 (≈ 10.9 µM) | > 128 | 16 (≈ 43.7 µM) | 4 (≈ 10.9 µM) | CC(C)=CCc1cc(C(=O)c2cccc(O)c2CC=C(C)C)c(O)cc1O [CUDRAPHENONE B] | – | – | – |
| 32 (≈ 84.1 µM) | 64 (≈ 168 µM) | 16 (≈ 42.1 µM) | 64 (≈ 168 µM) | 16 (≈ 42.1 µM) | > 128 | > 128 | 8 (≈ 21 µM) | CC(C)=CCc1c(O)cccc1C(=O)c1c(O)cc(O)c2c1OC(C)(C)C=C2 [CUDRAPHENONE C] | 10 | – | – |
| 16 (≈ 41.8 µM) | 16 (≈ 41.8 µM) | 8 (≈ 20.9 µM) | 8 (≈ 20.9 µM) | 2 (≈ 5.23 µM) | 64 (≈ 167 µM) | 32 (≈ 83.7 µM) | 4 (≈ 10.5 µM) | CC(C)=CCc1c(O)cccc1C(=O)c1c(O)cc(O)c(CC=C(C)C)c1O [CUDRAPHENONE D] | 11 | – | – |
| 4 (≈ 12.2 µM) | 16 (≈ 48.7 µM) | 4 (≈ 12.2 µM) | > 128 | 2 (≈ 6.09 µM) | > 128 | 4 (≈ 12.2 µM) | 4 (≈ 12.2 µM) | C=CC(C)(C)c1c(O)cc2oc3c(O)c(O)ccc3c(=O)c2c1O [CUDRAXANTHONE S] | 9 | – | – |
| 128 (≈ 376 µM) | 64 (≈ 188 µM) | > 128 | 64 (≈ 188 µM) | 64 (≈ 188 µM) | > 128 | > 128 | 16 (≈ 47 µM) | CC(C)=CCc1c(O)cc(O)c2c1OC(c1ccc(O)cc1)CC2=O (stereo not drawn) [SOPHORAFLAVANONE B] | – | – | – |
| 2 (≈ 5.91 µM) | 16 (≈ 47.3 µM) | 4 (≈ 11.8 µM) | > 128 | 4 (≈ 11.8 µM) | > 128 | > 128 | 2 (≈ 5.91 µM) | CC(C)=CCc1c(O)cc2occ(-c3ccc(O)cc3)c(=O)c2c1O [WIGHTEONE] | 11 | – | – |

| SMILES | MIC (Aspergillus nidulans) [µg/mL] | MIC (Candida albicans [1]) [µg/mL] | MIC (Aspergillus fumigatus [2]) [µg/mL] | MIC (Pichia kudriavzevii) [µg/mL] | MIC (Cryptococcus neoformans) [µg/mL] | MIC (Candida parapsilosis) [µg/mL] | MIC (Nakaseomyces glabratus) [µg/mL] | MIC (Aspergillus fumigatus [3]) [µg/mL] | inhibition zone (IZ) (Candida albicans [4]) [mm] | zone of inhibition at 100 µg/mL (Candida albicans [5]) [mm] | zone of inhibition at 10 µg/mL (Candida albicans [6]) [mm] |
| --- | --- | --- | --- | --- | --- | --- | --- | --- | --- | --- | --- |
| C[C@@H]1[C@H](O)[C@@H](C)/C=C/C=C/C=C/C=C/C=C/C=C/C=C/[C@H](O[C@@H]2O[C@H](C)[C@@H](O)[C@H](N)[C@@H]2O)C[C@@H]2O[C@](O)(C[C@@H](O)C[C@@H](O)[C@H](O)CC[C@@H](O)C[C@@H](O)CC(=O)O[C@H]1C)C[C@H](O)[C@H]2C(=O)O [AMPHOTERICIN B] | 2 (≈ 2.16 µM) | 2 (≈ 2.16 µM) | 1 (≈ 1.08 µM) | 2 (≈ 2.16 µM) | – | 2 (≈ 2.16 µM) | 1 (≈ 1.08 µM) | 1 (≈ 1.08 µM) | 22 | 18 | – |
| Clc1ccc(COC(Cn2ccnc2)c2ccc(Cl)cc2Cl)c(Cl)c1 (stereo not drawn) [MICONAZOLE] | 0.25 (≈ 0.601 µM) | 1 (≈ 2.4 µM) | 0.5 (≈ 1.2 µM) | 1 (≈ 2.4 µM) | 0.064 (≈ 0.154 µM) | 0.5 (≈ 1.2 µM) | 0.5 (≈ 1.2 µM) | 0.5 (≈ 1.2 µM) | 14 | – | 15 |
| CC1Oc2cc3oc4c(O)c(O)ccc4c(=O)c3c(O)c2C1(C)C (stereo not drawn) [TOXYLOXANTHONE C] | 8 (≈ 24.4 µM) | > 128 | 8 (≈ 24.4 µM) | > 128 | 8 (≈ 24.4 µM) | > 128 | 8 (≈ 24.4 µM) | 8 (≈ 24.4 µM) | 9 | – | – |
